# Assay results as given in ChEMBL document CHEMBL4689842, “EUbOPEN Chemogenomics Library wave 1” (2021).
# System: U2OS
# Assay: Multiplex assay against U2OS
# Format: toxicity, cell-based
# Details: human
# Method in brief: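 Hoechst33342, BioTracker Green Microtubule Cytoskeleton Dye, MitoTracker Red and Annexin V Alexa Fluor 680 were added to live cells at seeding, and imaging on a CQ1 microscope at 37°C and 5% CO2 followed compound addition. Gating by CellPathfinder machine learning separated cells into Hoechst high-intensity objects or normal cells, then normal cells into healthy, pyknosed or fragmented nuclei, then pyknosed cells into mitotic or apoptotic. Per cents of healthy-nucleus cells are reported for the tubulin, mitochondrial-mass and membrane-permeability phenotypes.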
# [1] = 12 h, 1 µM, compound concentration 1 uM, replicate 1
# [2] = 12 h, 1 µM, compound concentration 1 uM, replicate 2
# [3] = 12 h, 10 µM, compound concentration 10 uM, replicate 1
# [4] = 12 h, 10 µM, compound concentration 10 uM, replicate 2
# [5] = 24 h, 1 µM, compound concentration 1 uM, replicate 1
# [6] = 24 h, 1 µM, compound concentration 1 uM, replicate 2
# [7] = 24 h, 10 µM, compound concentration 10 uM, replicate 1
# [8] = 24 h, 10 µM, compound concentration 10 uM, replicate 2
# [9] = 48 h, 1 µM, compound concentration 1 uM, replicate 1
# [10] = 48 h, 1 µM, compound concentration 1 uM, replicate 2
# [11] = 48 h, 10 µM, compound concentration 10 uM, replicate 1
# [12] = 48 h, 10 µM, compound concentration 10 uM, replicate 2
smiles,measurement,setting,value
CN(C)C(=O)N[C@H]1CC[C@H](CCN2CCN(c3cccc(Cl)c3Cl)CC2)CC1.Cl [CARIPRAZINE HYDROCHLORIDE],Population Apoptotic (%),[1],20%
same,Population Fragmented Nuclei (%),[1],14%
same,Population Healthy Nuclei (%),[1],79%
same,Population Hoechst High Intensity Objects (%),[1],8%
same,Population Membrane Permeable-Phenotype (%),[1],4%
same,Population Mitotic Cells (%),[1],80%
same,Population Normal (%),[1],91%
same,Population Pyknosed Nuclei (%),[1],6%
same,Population Tubulin-Different-Phenotype (%),[1],14%
same,Total Cell Count,[1],84
same,Population Apoptotic (%),[2],60%
same,Population Fragmented Nuclei (%),[2],7%
same,Population Healthy Nuclei (%),[2],84%
same,Population Hoechst High Intensity Objects (%),[2],6%
same,Population Membrane Permeable-Phenotype (%),[2],6%
same,Population Mitochondria Different-Phenotype (%),[2],29%
same,Population Mitotic Cells (%),[2],40%
same,Population Normal (%),[2],93%
same,Population Pyknosed Nuclei (%),[2],8%
same,Population Tubulin-Different-Phenotype (%),[2],22%
same,Total Cell Count,[2],61
same,Population Apoptotic (%),[3],50%
same,Population Fragmented Nuclei (%),[3],15%
same,Population Healthy Nuclei (%),[3],59%
same,Population Hoechst High Intensity Objects (%),[3],8%
same,Population Membrane Permeable-Phenotype (%),[3],14%
same,Population Mitochondria Different-Phenotype (%),[3],97%
same,Population Mitotic Cells (%),[3],50%
same,Population Normal (%),[3],91%
same,Population Tubulin-Different-Phenotype (%),[3],100%
same,Total Cell Count,[3],78
same,Population Apoptotic (%),[4],36%
same,Population Fragmented Nuclei (%),[4],17%
same,Population Healthy Nuclei (%),[4],57%
same,Population Hoechst High Intensity Objects (%),[4],3%
same,Population Membrane Permeable-Phenotype (%),[4],47%
same,Population Mitochondria Different-Phenotype (%),[4],95%
same,Population Mitotic Cells (%),[4],63%
same,Population Normal (%),[4],96%
same,Population Pyknosed Nuclei (%),[4],25%
same,Population Tubulin-Different-Phenotype (%),[4],95%
same,Total Cell Count,[4],79
same,Population Apoptotic (%),[5],41%
same,Population Fragmented Nuclei (%),[5],13%
same,Population Healthy Nuclei (%),[5],73%
same,Population Hoechst High Intensity Objects (%),[5],9%
same,Population Membrane Permeable-Phenotype (%),[5],4%
same,Population Mitochondria Different-Phenotype (%),[5],17%
same,Population Mitotic Cells (%),[5],58%
same,Population Normal (%),[5],90%
same,Population Pyknosed Nuclei (%),[5],13%
same,Population Tubulin-Different-Phenotype (%),[5],8%
same,Total Cell Count,[5],102
same,Population Apoptotic (%),[6],66%
same,Population Fragmented Nuclei (%),[6],6%
same,Population Healthy Nuclei (%),[6],84%
same,Population Hoechst High Intensity Objects (%),[6],4%
same,Population Membrane Permeable-Phenotype (%),[6],7%
same,Population Mitochondria Different-Phenotype (%),[6],22%
same,Population Mitotic Cells (%),[6],33%
same,Population Normal (%),[6],95%
same,Population Pyknosed Nuclei (%),[6],9%
same,Population Tubulin-Different-Phenotype (%),[6],14%
same,Total Cell Count,[6],67
same,Population Apoptotic (%),[7],57%
same,Population Fragmented Nuclei (%),[7],13%
same,Population Healthy Nuclei (%),[7],57%
same,Population Hoechst High Intensity Objects (%),[7],13%
same,Population Membrane Permeable-Phenotype (%),[7],28%
same,Population Mitochondria Different-Phenotype (%),[7],97%
same,Population Mitotic Cells (%),[7],42%
same,Population Normal (%),[7],86%
same,Population Pyknosed Nuclei (%),[7],28%
same,Total Cell Count,[7],84
same,Population Apoptotic (%),[8],94%
same,Population Fragmented Nuclei (%),[8],23%
same,Population Healthy Nuclei (%),[8],55%
same,Population Hoechst High Intensity Objects (%),[8],3%
same,Population Membrane Permeable-Phenotype (%),[8],42%
same,Population Mitochondria Different-Phenotype (%),[8],95%
same,Population Mitotic Cells (%),[8],5%
same,Population Normal (%),[8],96%
same,Population Pyknosed Nuclei (%),[8],20%
same,Population Tubulin-Different-Phenotype (%),[8],95%
same,Total Cell Count,[8],87
same,Population Apoptotic (%),[9],27%
same,Population Fragmented Nuclei (%),[9],9%
same,Population Hoechst High Intensity Objects (%),[9],6%
same,Population Membrane Permeable-Phenotype (%),[9],0%
same,Population Mitochondria Different-Phenotype (%),[9],12%
same,Population Mitotic Cells (%),[9],72%
same,Population Normal (%),[9],93%
same,Population Pyknosed Nuclei (%),[9],8%
same,Population Tubulin-Different-Phenotype (%),[9],7%
same,Total Cell Count,[9],140
same,Population Apoptotic (%),[10],50%
same,Population Fragmented Nuclei (%),[10],6%
same,Population Healthy Nuclei (%),[10],82%
same,Population Hoechst High Intensity Objects (%),[10],2%
same,Population Membrane Permeable-Phenotype (%),[10],9%
same,Population Mitochondria Different-Phenotype (%),[10],15%
same,Population Mitotic Cells (%),[10],50%
same,Population Normal (%),[10],97%
same,Population Pyknosed Nuclei (%),[10],10%
same,Population Tubulin-Different-Phenotype (%),[10],13%
same,Total Cell Count,[10],94
same,Population Apoptotic (%),[11],79%
same,Population Fragmented Nuclei (%),[11],12%
same,Population Healthy Nuclei (%),[11],59%
same,Population Hoechst High Intensity Objects (%),[11],13%
same,Population Membrane Permeable-Phenotype (%),[11],26%
same,Population Mitochondria Different-Phenotype (%),[11],96%
same,Population Mitotic Cells (%),[11],20%
same,Population Normal (%),[11],86%
same,Population Pyknosed Nuclei (%),[11],27%
same,Population Tubulin-Different-Phenotype (%),[11],96%
same,Total Cell Count,[11],101
same,Population Apoptotic (%),[12],70%
same,Population Fragmented Nuclei (%),[12],20%
same,Population Healthy Nuclei (%),[12],53%
same,Population Hoechst High Intensity Objects (%),[12],2%
same,Population Membrane Permeable-Phenotype (%),[12],42%
same,Population Mitochondria Different-Phenotype (%),[12],89%
same,Population Mitotic Cells (%),[12],29%
same,Population Normal (%),[12],97%
same,Population Pyknosed Nuclei (%),[12],25%
same,Population Tubulin-Different-Phenotype (%),[12],82%
same,Total Cell Count,[12],108
